Measured values reported in publication PMC7103123 (Toxicology and Applied Pharmacology, 2017).

Assays:
[1] = test system: TGEV; test: Anti-TGEV IC50 of cardenolides alone or combined with aldosterone or Db cAMP; type: cell-based, porcine transmissible gastroenteritis virus; settings: Fig. 4D-c
[2] = test system: Na^+/K^+-ATPase; test: Na^+/K^+-ATPase protein level in ST cells; type: cell-based, swine; settings: Fig. 4D-a
[3] = test system: TGEV; test: Effect of Na^+/K^+-ATPase activators on TGEV activity in ST cells; type: cell-based, porcine transmissible gastroenteritis virus; settings: Fig. 4D-b
[4] = Cytotoxicity assay in TGEV infected ST cells; type: cell-based, swine; settings: swine
Method in brief: (§1)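 Cytotoxicity is measured in TGEV-infected ST cells in parallel with the immunofluorescence replication assay, with compound pretreatment for 1 h. CC50 is read at 6 h.p.i. Means ± S.D. come from 3–5 independent experiments, each in duplicate.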

[5] = test system: caspase-3 activation in TGEV infected ST cells; test: Western blot for TGEV induced caspase-3 activation in ST cells; type: cell-based, swine; settings: 1 μM, 18 h.p.i.
Method in brief: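 TGEV-infected swine testicular (ST) cells were treated with test compound at the indicated concentrations and harvested at 18 h post-infection. Lysates were analysed by western blot with antibodies against caspase-3 to detect its activation, plus TGEV N protein and β-actin as the loading control. A reference anti-TGEV compound served as the positive control.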

[6] = test system: TGEV N protein; test: Western analysis for TGEV N protein expression in infected ST cells; type: cell-based, porcine transmissible gastroenteritis virus
Method in brief: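 Western blot for TGEV N protein in infected ST cells. In the titer-linked set, compound is added 1 h before TGEV (0.01 MOI), with 22 h incubation at 37 °C. Adherent cells are harvested for blotting while supernatants go to titration. Three or more independent experiments.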

[7] = test system: TGEV; test: Cytopathic effect assay in TGEV infected ST cells; type: cell-based, porcine transmissible gastroenteritis virus; settings: 1 μM, TGEV 3.5 MOI, 18 h.p.i.
Method in brief: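 ST cells are pretreated with test compound for 1 h, then TGEV-infected at MOI 3.5, with mock-infected controls. At 18 h.p.i., cytopathic effect (rounding, enlargement, syncytia, detachment) is scored and viability is measured by MTS. Survival is compared with vehicle-treated infected cells by Student t-test. Three independent experiments.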

[8] = test system: ST cells; test: Cytotoxicity assay in TGEV infected ST cells; type: cell-based, swine; settings: read-out: ST CC50; cytotoxicity in TGEV infected ST cells at 6 h.p.i.
Method in brief: as §1

Molecule | CC50 at 6 h post infection [4] [µM] | CC50 [8] [µM] | other results
C[C@]12CCC(=O)C=C1CC[C@@H]1[C@@H]2[C@@H](O)C[C@]2(C=O)[C@@H](C(=O)CO)CC[C@@H]12 [Aldosterone, aldosterone] |  |  | effect on anti-TGEV activity of cardenolides [1]: able to antagonize; Na^+/K^+-ATPase protein level in ST cells [2]: moderately augmented; infectivity of TGEV [3]: increased the infectivity
CCCC(=O)Nc1ncnc2c1ncn2[C@@H]1O[C@@H]2COP(=O)([O-])O[C@H]2[C@H]1OC(=O)CCC.[Na+] [Db cAMP, N6,2′-O-Dibutyryladenosine 3′,5′-cyclic monophosphate sodium salt] |  |  | effect on anti-TGEV activity of cardenolides [1]: able to antagonize; Na^+/K^+-ATPase protein level in ST cells [2]: moderately augmented; infectivity of TGEV [3]: increased the infectivity
C[C@]12CC[C@H](O)C[C@H]1CC[C@@H]1[C@@H]2CC[C@]2(C)[C@@H](C3=CC(=O)OC3)CC[C@]12O [Digitoxigenin, digitoxigenin] | > 10 |  | 
C[C@H]1O[C@@H](O[C@H]2[C@@H](O)C[C@H](O[C@H]3[C@@H](O)C[C@H](O[C@H]4CC[C@@]5(C)[C@H](CC[C@@H]6[C@@H]5CC[C@]5(C)[C@@H](C7=CC(=O)OC7)CC[C@]65O)C4)O[C@@H]3C)O[C@@H]2C)C[C@H](O)[C@@H]1O [Digitoxin, digitoxin] | > 10 |  | protection against caspase-3 activation [5]: strong protection
C[C@H]1O[C@@H](O[C@H]2[C@@H](O)C[C@H](O[C@H]3[C@@H](O)C[C@H](O[C@H]4CC[C@@]5(C)[C@H](CC[C@@H]6[C@@H]5C[C@@H](O)[C@]5(C)[C@@H](C7=CC(=O)OC7)CC[C@]65O)C4)O[C@@H]3C)O[C@@H]2C)C[C@H](O)[C@@H]1O [Digoxin, digoxin] | > 10 |  | 
CO[C@H]1C[C@H](O[C@H]2CC[C@@]3(C)[C@H](CC[C@@H]4[C@@H]3CC[C@]3(C)[C@@H](C5=CC(=O)OC5)[C@@H](OC(C)=O)C[C@]43O)C2)O[C@@H](C)[C@@H]1O [Oleandrin, oleandrin] | > 10 |  | N protein expression in TGEV infected ST cells ([6]; TGEV 0.01 MOI, 22 h.p.i. (Fig. 3B)): dose dependant manner; N protein expression by western analyses in TGEV infected ST cells ([6]; various doses (Fig. 1D)): dose dependent manner of decreases; protection against caspase-3 activation [5]: strong protection
C[C@@H]1O[C@@H](O[C@H]2C[C@@H](O)[C@]3(CO)[C@H]4[C@H](O)C[C@]5(C)[C@@H](C6=CC(=O)OC6)CC[C@]5(O)[C@@H]4CC[C@]3(O)C2)[C@H](O)[C@H](O)[C@H]1O [Ouabain, ouabain] | > 10 |  | protection against caspase-3 activation [5]: strong protection
COc1cc2c3c(c4cc(OC)c(OC)cc4c2cc1OC)CN1CCC[C@@H]1C3 [Tylophorine] | > 10 |  | protection against cytopathic effect [7]: displayed protection
Reevesioside B |  | > 50 | 
Reevesioside C |  | > 50 | 
Reevesioside D |  | > 50 | 
Reevesioside E |  | > 50 | 
Reevesioside F |  | > 10 | protection against caspase-3 activation [5]: strong protection
Reevesioside H /epi-Reevesioside H |  | > 50 | 
Reevesioside I /epi-Reevesioside I |  | > 50 | 
